Reference: paper PMC3962999 (The Biochemical journal, 2011)
Several values for one entry are separate records, joined by “and”; a condition that tells them apart may be missing. Equal values may be shown once. Read-outs that look alike come from different tables or passages of the source. One block for each compound: values may come before it.

Key:
[1] = target: T1, phosphatase-like domain of PPIP5K2 (PBD2) (Homo sapiens, UniProt O43314); assay: Phosphatase assay with phosphatase-like domain of PPIP5K2; type: biochemical; settings: for hydrolysis of inositol phosphate: results not shown
T1 sequence (O43314 371-901 isoform O43314-2): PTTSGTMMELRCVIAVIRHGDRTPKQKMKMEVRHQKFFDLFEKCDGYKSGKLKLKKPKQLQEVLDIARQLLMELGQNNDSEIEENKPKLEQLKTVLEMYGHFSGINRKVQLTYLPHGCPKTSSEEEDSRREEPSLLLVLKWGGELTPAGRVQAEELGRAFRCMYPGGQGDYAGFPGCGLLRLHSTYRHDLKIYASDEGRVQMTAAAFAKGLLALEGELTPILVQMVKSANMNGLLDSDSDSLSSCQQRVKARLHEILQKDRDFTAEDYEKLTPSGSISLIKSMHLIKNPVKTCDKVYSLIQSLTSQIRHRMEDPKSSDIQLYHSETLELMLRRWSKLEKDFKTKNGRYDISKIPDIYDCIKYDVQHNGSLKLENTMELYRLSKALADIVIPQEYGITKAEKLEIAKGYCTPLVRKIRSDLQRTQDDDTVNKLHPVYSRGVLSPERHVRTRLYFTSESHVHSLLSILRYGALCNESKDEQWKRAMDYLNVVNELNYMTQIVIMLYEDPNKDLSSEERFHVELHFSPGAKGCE
Procedure, shortened: (§1)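 Enzyme and 50 mM p-nitrophenyl phosphate were incubated at 37 °C in EDTA-free phosphatase buffer: 5 mM Hepes pH 7.2, 100 mM KCl, 2 mM MgCl₂, 0.5 mg/ml BSA. Reactions were stopped with 1 M NaOH, and p-nitrophenol accumulation was read as absorbance. Phosphatase-like domains were His-tagged constructs made in E. coli with pGro7 chaperones, purified by Ni-NTA then SP cation exchange. hMIPP was recombinant.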

[2] = target: T2, phosphatase-like domain of PPIP5K1 (PBD1) (Homo sapiens, UniProt Q6PFW1); assay: Phosphatase assay with phosphatase-like domain of PPIP5K1; type: biochemical; settings: for hydrolysis of inositol phosphate: up to 15 h at 37 °C, trace 3H-labelled material (InsP6 also 1 μM)
T2 sequence (Q6PFW1 382-917): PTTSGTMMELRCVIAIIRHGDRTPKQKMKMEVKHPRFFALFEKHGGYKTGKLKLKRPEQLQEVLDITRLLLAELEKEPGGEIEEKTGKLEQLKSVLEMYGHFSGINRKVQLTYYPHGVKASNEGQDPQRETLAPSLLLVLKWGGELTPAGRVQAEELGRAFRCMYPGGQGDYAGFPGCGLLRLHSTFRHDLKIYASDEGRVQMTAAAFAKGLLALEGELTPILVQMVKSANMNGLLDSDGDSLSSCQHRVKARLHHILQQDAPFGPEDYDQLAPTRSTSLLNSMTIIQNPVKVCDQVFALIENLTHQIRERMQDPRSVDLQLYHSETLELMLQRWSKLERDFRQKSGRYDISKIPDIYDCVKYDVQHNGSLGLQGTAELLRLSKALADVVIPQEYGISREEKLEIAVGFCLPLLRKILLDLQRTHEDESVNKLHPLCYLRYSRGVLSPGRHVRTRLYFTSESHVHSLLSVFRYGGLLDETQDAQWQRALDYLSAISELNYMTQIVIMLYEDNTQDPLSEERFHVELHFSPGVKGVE
Procedure, shortened: as §1

hMIPP = target: T3, hMIPP (Homo sapiens, UniProt Q9UNW1); assay: Hydrolysis of p-nitrophenyl phosphate by hMIPP; type: biochemical; settings: 50 mM p-nitrophenyl phosphate, 90 ug hMIPP
T3 sequence (Q9UNW1 31-487): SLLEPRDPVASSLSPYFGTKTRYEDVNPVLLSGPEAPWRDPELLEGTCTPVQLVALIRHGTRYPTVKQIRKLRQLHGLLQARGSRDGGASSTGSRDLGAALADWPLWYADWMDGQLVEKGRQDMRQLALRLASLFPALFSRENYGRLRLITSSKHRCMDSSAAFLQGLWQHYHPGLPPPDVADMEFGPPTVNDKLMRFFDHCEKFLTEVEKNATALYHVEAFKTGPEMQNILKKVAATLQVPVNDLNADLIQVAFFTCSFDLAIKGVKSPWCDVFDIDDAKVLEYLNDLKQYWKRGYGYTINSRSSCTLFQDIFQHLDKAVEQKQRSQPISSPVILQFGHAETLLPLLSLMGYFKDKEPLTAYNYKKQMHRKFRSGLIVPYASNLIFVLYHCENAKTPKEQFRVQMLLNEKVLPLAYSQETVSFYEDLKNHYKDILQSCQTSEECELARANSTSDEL
Procedure, shortened: as §1

NIH 3T3 cells = assay: Confocal immunofluorescence of FLAG-PPIP5K1 translocation to the plasma membrane; type: cell-based
Procedure, shortened: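 NIH 3T3 cells on glass-bottom dishes were transfected 24 h after seeding with full-length FLAG-tagged human PPIP5K1 (Lipofectamine 2000). The next day they were serum-starved 3 h, then given PDGF. Cells were fixed in 3 % paraformaldehyde/4 % sucrose (15 min, 23 °C), permeabilized with 0.2 % Triton X-100, and blocked. Staining used anti-FLAG (2 h, 37 °C), Alexa 488 secondary and DAPI. Confocal ×63 line intensity profiles gave plasma membrane/cytoplasm pixel intensity ratios.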

PPIP5K1 kinase domain [3] = target: T4, PPIP5K1 kinase domain (Homo sapiens, UniProt Q6PFW1); settings: cited from earlier work
T4 sequence (Q6PFW1 1-387 limits assumed): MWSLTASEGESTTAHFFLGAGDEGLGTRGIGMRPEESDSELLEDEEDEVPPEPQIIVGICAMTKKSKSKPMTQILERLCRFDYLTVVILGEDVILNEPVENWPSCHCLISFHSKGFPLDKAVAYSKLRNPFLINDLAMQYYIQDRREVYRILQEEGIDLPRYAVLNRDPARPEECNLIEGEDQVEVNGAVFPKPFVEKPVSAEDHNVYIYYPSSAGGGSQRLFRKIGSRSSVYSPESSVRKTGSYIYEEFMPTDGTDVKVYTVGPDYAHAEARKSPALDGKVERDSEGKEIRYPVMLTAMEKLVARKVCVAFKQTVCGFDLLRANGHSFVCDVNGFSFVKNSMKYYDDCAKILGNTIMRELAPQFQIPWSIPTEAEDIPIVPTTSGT

PPIP5K1 kinase domain [4] = target: T4, PPIP5K1 kinase domain; assay: Kinase assay with PPIP5K1 kinase domain; type: biochemical; settings: ratio of kcat/Km, this study
[5] = test system: full-length recombinant human PPIP5K1; settings: in vitro; cited from earlier work
PBD2 = target: T5, PBD2 (Homo sapiens, UniProt O43314); assay: PEG precipitation [3H]InsP6 binding assay
T5 sequence (O43314 371-901 isoform O43314-2): T1 sequence (O43314 371-901 isoform O43314-2)
Procedure, shortened: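 PBD2 (32 μg) was incubated 20 min at 4 °C in 25 mM Hepes pH 7.2 containing 5 mg/ml γ-globulin, 100 mM KCl, 1 mM EDTA and 1 mM DTT. Each tube held ~15000 d.p.m. [³H]InsP₆ plus increasing unlabelled InsP₆ or C₈-PtdIns(3,4,5)P₃. Ice-cold 30 % PEG was added, samples were held 10 min at 0–4 °C and centrifuged at 10 000 g. Washed pellets were counted, and Kd and Bmax came from the saturation binding plot.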

PBD2 (PPIP5K2) = target: T6, PBD2 (PPIP5K2) (Homo sapiens, UniProt O43314); assay: SPR equilibrium binding to immobilized lipid vesicles, PBD2; settings: for binding to PBD2: SPR, in words
T6 sequence (O43314 371-901 isoform O43314-2): T1 sequence (O43314 371-901 isoform O43314-2)
Procedure, shortened: (§2)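 Large unilamellar vesicles (PtdCho/PtdE/test phosphoinositide 77:20:3) were captured on an L1 chip to 5000 RU. Signals were corrected against phosphoinositide-free vesicles. Kd came from nonlinear fitting of Req = Rmax/(1+Kd/C). Concentrations were: GRP-1 PH domain 2.5–125 nM; PBD1 on PtdIns(3,4,5)P₃ 5–150 nM; bisphosphate vesicles 75–1900 nM.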

GRP-1 PH domain [6] = target: T7, GRP-1 PH domain (Mus musculus, UniProt O08967); assay: SPR equilibrium binding to immobilized lipid vesicles, GRP-1 PH domain
T7 sequence (O08967 264-380 limits assumed): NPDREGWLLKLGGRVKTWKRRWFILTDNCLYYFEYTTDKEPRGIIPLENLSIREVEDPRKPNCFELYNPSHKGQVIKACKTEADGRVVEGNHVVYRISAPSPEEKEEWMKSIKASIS
Procedure, shortened: as §2

GRP-1 PH domain [7] = target: T7, GRP-1 PH domain; settings: read-out: Kd, values published by others; same technique; cited from earlier work
PBD1 (PPIP5K1) = target: T8, PBD1 (PPIP5K1) (Homo sapiens, UniProt Q6PFW1); assay: SPR equilibrium binding to immobilized lipid vesicles, PBD1; settings: for binding to PBD1: SPR, in words
T8 sequence (Q6PFW1 382-917): T2 sequence (Q6PFW1 382-917)
Procedure, shortened: as §2

[8] = Stability of InsP8 through acid-quench, neutralization and HPLC; type: physicochemical; settings: HPLC-purified [3H]InsP8

binding to PBD2 (PBD2 (PPIP5K2)): did not bind
binding to PBD1 (PBD1 (PPIP5K1)): did not bind
Compound: Ptd3P

affinity relative to PtdIns(3,4,5)P3 (fold lower) (PBD1 (PPIP5K1); PBD1): approx. 6 fold
binding to PBD1 (PBD1 (PPIP5K1)): significantly weaker ligands
Compound: PtdIns(3,4)P2

hydrolysis of inositol phosphate [1]: Identical results
Compound: O=P(O)(O)OC1C(OP(=O)(O)O)C(OP(=O)(O)OP(=O)(O)O)C(OP(=O)(O)O)C(OP(=O)(O)OP(=O)(O)O)C1OP(=O)(O)O (centres unmarked) [[PP]2-InsP4, 1/3,5-[PP]2-InsP4]
hydrolysis of inositol phosphate [2]: none of these polyphosphates were hydrolysed
dephosphorylation by full-length PPIP5K1 [5]: does not de-phosphorylate

binding to PBD2 (PBD2 (PPIP5K2)): did not bind
binding to PBD1 (PBD1 (PPIP5K1)): did not bind
Compound: Ptd4P

binding to PBD2 (PBD2 (PPIP5K2)): did not bind
binding to PBD1 (PBD1 (PPIP5K1)): did not bind
Compound: Ptd5P

binding to PBD2 (PBD2 (PPIP5K2)): did not bind
binding to PBD1 (PBD1 (PPIP5K1)): no significant binding
Compound: PtdIns(3,5)P2

hydrolysis of inositol phosphate [1]: Identical results
dephosphorylation after acid-quench, neutralization and HPLC [8]: did not detect any dephosphorylation
recovery after acid-quench, neutralization and HPLC [8]: > 85%
Compound: InsP8
hydrolysis of inositol phosphate [2]: none of these polyphosphates were hydrolysed

Further lines, the compound ahead of its results:

Compound: O=[N+]([O-])c1ccc(OP(=O)(O)O)cc1 [p-nitrophenyl phosphate, reference compound]
hydrolysis of p-nitrophenyl phosphate ([1]; 50 mM p-nitrophenyl phosphate, 90 μg PBD2): no activity
hydrolysis of p-nitrophenyl phosphate ([2]; 50 mM p-nitrophenyl phosphate, 90 μg PBD1): no activity
rate of p-nitrophenyl phosphate hydrolysis (hMIPP): approx. 10 nM/mg of protein per min

Compound: PDGF
proportion of PPIP5K1 at the plasma membrane (NIH 3T3 cells; 50 ng/ml PDGF, 5 min): significant increase

Compound: O=P(O)(O)OC1[C@@H](OP(=O)(O)O)[C@H](OP(=O)(O)O)C(OP(=O)(O)OP(=O)(O)O)[C@H](OP(=O)(O)O)[C@H]1OP(=O)(O)O (some centres unmarked) [5-PP-InsP5]
catalytic specificity for 5-PP-InsP5 relative to InsP6 (PPIP5K1 kinase domain [3]): 2.5 fold
hydrolysis of inositol phosphate [1]: Identical results
hydrolysis of inositol phosphate [2]: none of these polyphosphates were hydrolysed
catalytic preference for 5-PP-InsP5 over InsP6 (PPIP5K1 kinase domain [4]): 80 fold
dephosphorylation by full-length PPIP5K1 [5]: does not de-phosphorylate

Compound: O=P(O)(O)OC1[C@@H](OP(=O)(O)O)[C@H](OP(=O)(O)O)C(O)[C@H](OP(=O)(O)O)[C@H]1OP(=O)(O)O (some centres unmarked) [Ins(1,3,4,5,6)P5]
dephosphorylation by full-length PPIP5K1 [5]: does not de-phosphorylate

Compound: O=P(O)(O)O[C@H]1[C@H](OP(=O)(O)O)[C@@H](OP(=O)(O)O)[C@H](OP(=O)(O)O)[C@@H](OP(=O)(O)O)[C@H]1OP(=O)(O)O [InsP6]
hydrolysis of inositol phosphate [1]: Identical results
hydrolysis of inositol phosphate [2]: none of these polyphosphates were hydrolysed
Bmax (PBD2; InsP6 binding to PBD2): 0.6 mol/mol of protein
Kd (PBD2; saturation binding plot, 4 °C): 0.6 µM and 0.57 µM
dephosphorylation by full-length PPIP5K1 [5]: does not de-phosphorylate

Compound: CCCCC/C=C\C/C=C\C/C=C\C/C=C\CCCC(=O)O[C@H](COC(=O)CCCCCCCCCCCCCCCCC)COP(=O)(O)O[C@H]1[C@H](O)[C@@H](OP(=O)(O)O)[C@H](OP(=O)(O)O)[C@@H](OP(=O)(O)O)[C@H]1O [PtdIns(3,4,5)P3]
Kd (PBD2 (PPIP5K2)): 0.705 µM
Kd (GRP-1 PH domain [6]): 0.059 µM
Kd (GRP-1 PH domain [7]): 0.028 to 0.17 µM
Kd (PBD1 (PPIP5K1)): 0.096 µM

Compound: CCCCCCCC(=O)OC[C@H](COP(=O)(O)OC1[C@H](O)[C@H](OP(=O)(O)O)C(OP(=O)(O)O)[C@H](OP(=O)(O)O)[C@H]1O)OC(=O)CCCCCCC (some centres unmarked) [C8 soluble analogue of PtdIns(3,4,5)P3, C8-PtdIns(3,4,5)P3, reference compound]
hydrolysis of the lipid (phosphate release) ([2]; PBD1 35 μg/ml, 24 h at 37 °C, 1 mM lipid): unable to detect any hydrolysis
potency relative to InsP6 at displacing [3H]InsP6 (PBD2; PEG-precipitation assay): 2- to 3 fold

Compound: O=c1cc(N2CCOCC2)oc2c(-c3ccccc3)cccc12 [LY294002, reference compound]
PDGF-induced translocation of PPIP5K1 (NIH 3T3 cells; 15 min pre-treatment with 100 μM LY294002 before 50 ng/ml PDGF for 5 min): largely prevented

Compound: O=P(O)(O)OC1[C@@H](OP(=O)(O)O)[C@@H](OP(=O)(O)O)C(OP(=O)(O)OP(=O)(O)O)[C@H](OP(=O)(O)O)[C@H]1OP(=O)(O)O (some centres unmarked) [1/3-PP-InsP5]
hydrolysis of inositol phosphate [1]: Identical results
hydrolysis of inositol phosphate [2]: none of these polyphosphates were hydrolysed
